# Measurements reported in ChEMBL document CHEMBL1149259, “Potent N-(1,3-thiazol-2-yl)pyridin-2-amine vascular endothelial growth factor receptor tyrosine kinase inhibitors with excellent pharmacokinetics and low affinity for the hERG ion channel” (J Med Chem, 2004).
# The source made the active and inactive calls. The calls are words filed in the database; no cut-off is given here.
# Columns and labels:
# [1] = target: T1, Vascular endothelial growth factor receptor 2 (Homo sapiens, UniProt P35968); test: Inhibition of VEGF-induced KDR autophosphorylation expressed in HEK293 cells; assay type: functional, cell-based
# [2] = target: T1, Vascular endothelial growth factor receptor 2; test: Inhibition of KDR
# [3] = target: Voltage-gated inwardly rectifying potassium channel KCNH2 (Homo sapiens, UniProt Q12809); test: Displacement of [35S][…] from human ERG expressed in HEK293 cells; assay type: cell-based; conditions: read-out: Inflection point
# [4] = Lipophilicity, log P of the compound; assay type: physicochemical; conditions: octanol/water
# [5] = Half life in Beagle dog at 0.25 mg/kg, iv and 1 mg/kg, po; assay type: ADME, organism-based, Canis lupus familiaris; conditions: in vivo
# Outline: (§1)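 Fasted beagle dogs, two per compound; iv 0.25 mg/kg as a DMSO solution, po 1 mpk as a solution in HCl-acidified methocel or 0.05 M citric acid (aq). Half-life, plasma clearance and steady-state volume of distribution taken from the iv leg; values are the average of the two dogs.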
# [6] = Clearance in Beagle dog at 0.25 mg/kg, iv and 1 mg/kg, po; assay type: ADME, organism-based, Canis lupus familiaris; conditions: in vivo; outline: as §1
# [7] = Volume of distribution in Beagle dog at 0.25 mg/kg, iv and 1 mg/kg, po; assay type: ADME, organism-based, Canis lupus familiaris; conditions: in vivo, read-out: Vdss; outline: as §1
# Homo sapiens = organism: Homo sapiens; test: Protein binding in human plasma; conditions: read-out: PPB (converted)
# [8] = Clearance in Beagle dog at 1 mg/kg, iv and 1 mg/kg, po; assay type: ADME, organism-based, Canis lupus familiaris; conditions: in vivo
# Outline: (§2)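 Fasted beagle dogs, two per compound; iv 1 mg/kg as a DMSO solution; po 1 mg/kg as a solution in 0.05 M citric acid (aq) or HCl-acidified methocel. Plasma half-life, clearance, Vdss and oral bioavailability F taken as the average of the two dogs.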
# [9] = Volume of distribution in Beagle dog at 1 mg/kg, iv and 1 mg/kg, po; assay type: ADME, organism-based, Canis lupus familiaris; conditions: in vivo, read-out: Vdss; outline: as §2
# [10] = Bioavailability in Beagle dog at 1 mg/kg, iv and 1 mg/kg, po; assay type: ADME, organism-based, Canis lupus familiaris; conditions: in vivo; outline: as §2
# Rattus norvegicus = test: Metabolic stability measured as N-Glucuronidation of the parent compound in iv dosed rat; assay type: ADME, organism-based; conditions: in vivo
# Rhesus monkey = test: Metabolic stability measured as N-Glucuronidation of the parent compound in iv dosed rhesus monkey; assay type: ADME, organism-based, Macaca mulatta; conditions: in vivo
# [11] = Metabolic stability in rat liver microsome; assay type: ADME; conditions: liver microsomes
# [12] = Clearance in Sprague-Dawley rat at 2 mg/kg, iv and 10 mg/kg, po; assay type: ADME, organism-based; conditions: in vivo
# Outline: (§3)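 Fasted male Sprague-Dawley rats, three per group: 2 mg/kg bolus iv as a DMSO solution and 10 mg/kg by oral gavage as a solution in 0.05 M citric acid. Clearance, Vdss and F given as mean with standard deviation.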
# [13] = Volume of distribution in Sprague-Dawley rat at 2 mg/kg, iv and 10 mg/kg, po; assay type: ADME, organism-based; conditions: in vivo, read-out: Vdss; outline: as §3
# [14] = Clearance in rhesus monkey at 1 mg/kg, iv and 1 mg/kg, po; assay type: ADME, organism-based, Macaca mulatta; conditions: in vivo
# Outline: (§4)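 Fasted rhesus monkeys, two, crossover design: 1 mg/kg po as a solution in 0.05 M citric acid, and on a separate occasion 1 mg/kg iv as a DMSO solution. Half-life, clearance, Vdss and F reported as the two-animal average.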
# [15] = Volume of distribution in rhesus monkey at 1 mg/kg, iv and 1 mg/kg, po; assay type: ADME, organism-based, Macaca mulatta; conditions: in vivo, read-out: Vdss; outline: as §4
# [16] = Bioavailability in rhesus monkey at 1 mg/kg, iv and 1 mg/kg, po; assay type: ADME, organism-based, Macaca mulatta; conditions: in vivo; outline: as §4
# Cytochrome P450 2C9 = Cytochrome P450 2C9 (Homo sapiens, UniProt P11712); test: Inhibition of human CYP2C9; assay type: ADME
# Outline: (§5)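 Human liver microsomes; inhibition of probe-substrate metabolism measured with diclofenac (CYP2C9), […] (CYP2D6) and testosterone (CYP3A4).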
# Cytochrome P450 2D6 = Cytochrome P450 2D6 (Homo sapiens, UniProt P10635); test: Inhibition of human CYP2D6; assay type: ADME; outline: as §5
# Cytochrome P450 3A4 = Cytochrome P450 3A4 (Homo sapiens, UniProt P08684); test: Inhibition of human CYP3A4; assay type: ADME; outline: as §5
# [17] = target: Vascular endothelial growth factor receptor 2 (Mus musculus, UniProt P35918); test: Inhibition of VEGF-induced mouse lung KDR phosphorylation
# Outline: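 Tyrosine phosphorylation of lung KDR compared between treated and untreated lungs as a function of dose and time after dosing. In vivo IC50 expressed as plasma concentration.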
# Canis familiaris [18] = test: Increase in QT prolongation in anesthetized dog at 0.59 uM plasma level; assay type: functional, Canis lupus familiaris
# [19] = Half life in Beagle dog at 1 mg/kg, iv and 1 mg/kg, po; assay type: ADME, organism-based, Canis lupus familiaris; conditions: in vivo; outline: as §2
# Canis familiaris [20] = test: Increase in QT prolongation in anesthetized dog up to 60 uM plasma level; conditions: Canis lupus familiaris
# Canis familiaris [21] = test: Increase in QT prolongation in anesthetized dog up to 22 uM plasma level; assay type: functional, organism-based; conditions: Canis lupus familiaris
# Voltage-gated inwardly rectifying potassium channel KCNH2, sequence (Q12809 whole entry): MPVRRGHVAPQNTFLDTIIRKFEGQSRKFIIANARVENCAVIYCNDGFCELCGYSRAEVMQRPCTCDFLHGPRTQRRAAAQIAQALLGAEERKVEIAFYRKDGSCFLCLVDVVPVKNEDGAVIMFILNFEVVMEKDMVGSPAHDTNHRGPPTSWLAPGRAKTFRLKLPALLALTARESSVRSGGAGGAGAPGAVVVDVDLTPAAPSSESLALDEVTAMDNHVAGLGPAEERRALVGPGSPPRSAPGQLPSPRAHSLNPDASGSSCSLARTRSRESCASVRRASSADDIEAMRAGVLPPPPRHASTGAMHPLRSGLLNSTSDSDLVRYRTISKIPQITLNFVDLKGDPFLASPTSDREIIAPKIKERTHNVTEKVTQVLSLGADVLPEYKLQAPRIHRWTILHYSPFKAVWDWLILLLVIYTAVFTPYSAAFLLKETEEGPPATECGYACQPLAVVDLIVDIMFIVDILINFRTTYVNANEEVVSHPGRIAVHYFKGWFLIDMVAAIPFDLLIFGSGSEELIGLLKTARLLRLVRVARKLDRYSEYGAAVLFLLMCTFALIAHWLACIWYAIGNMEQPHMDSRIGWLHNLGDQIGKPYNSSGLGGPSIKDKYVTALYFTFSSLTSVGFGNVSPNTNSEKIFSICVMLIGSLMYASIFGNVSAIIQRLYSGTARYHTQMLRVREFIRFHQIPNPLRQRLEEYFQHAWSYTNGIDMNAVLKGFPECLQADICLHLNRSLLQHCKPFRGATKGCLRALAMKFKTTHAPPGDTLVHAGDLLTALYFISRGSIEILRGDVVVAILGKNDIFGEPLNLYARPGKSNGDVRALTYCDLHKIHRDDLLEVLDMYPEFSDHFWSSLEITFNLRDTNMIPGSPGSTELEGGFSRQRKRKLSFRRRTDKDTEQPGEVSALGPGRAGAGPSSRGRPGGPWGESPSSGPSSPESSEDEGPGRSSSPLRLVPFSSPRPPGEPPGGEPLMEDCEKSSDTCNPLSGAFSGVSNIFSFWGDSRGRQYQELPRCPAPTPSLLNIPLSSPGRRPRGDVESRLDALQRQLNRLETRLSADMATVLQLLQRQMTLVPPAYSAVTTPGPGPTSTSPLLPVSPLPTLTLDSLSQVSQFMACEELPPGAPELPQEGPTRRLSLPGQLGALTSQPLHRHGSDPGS
# T1 sequence (P35968 whole entry): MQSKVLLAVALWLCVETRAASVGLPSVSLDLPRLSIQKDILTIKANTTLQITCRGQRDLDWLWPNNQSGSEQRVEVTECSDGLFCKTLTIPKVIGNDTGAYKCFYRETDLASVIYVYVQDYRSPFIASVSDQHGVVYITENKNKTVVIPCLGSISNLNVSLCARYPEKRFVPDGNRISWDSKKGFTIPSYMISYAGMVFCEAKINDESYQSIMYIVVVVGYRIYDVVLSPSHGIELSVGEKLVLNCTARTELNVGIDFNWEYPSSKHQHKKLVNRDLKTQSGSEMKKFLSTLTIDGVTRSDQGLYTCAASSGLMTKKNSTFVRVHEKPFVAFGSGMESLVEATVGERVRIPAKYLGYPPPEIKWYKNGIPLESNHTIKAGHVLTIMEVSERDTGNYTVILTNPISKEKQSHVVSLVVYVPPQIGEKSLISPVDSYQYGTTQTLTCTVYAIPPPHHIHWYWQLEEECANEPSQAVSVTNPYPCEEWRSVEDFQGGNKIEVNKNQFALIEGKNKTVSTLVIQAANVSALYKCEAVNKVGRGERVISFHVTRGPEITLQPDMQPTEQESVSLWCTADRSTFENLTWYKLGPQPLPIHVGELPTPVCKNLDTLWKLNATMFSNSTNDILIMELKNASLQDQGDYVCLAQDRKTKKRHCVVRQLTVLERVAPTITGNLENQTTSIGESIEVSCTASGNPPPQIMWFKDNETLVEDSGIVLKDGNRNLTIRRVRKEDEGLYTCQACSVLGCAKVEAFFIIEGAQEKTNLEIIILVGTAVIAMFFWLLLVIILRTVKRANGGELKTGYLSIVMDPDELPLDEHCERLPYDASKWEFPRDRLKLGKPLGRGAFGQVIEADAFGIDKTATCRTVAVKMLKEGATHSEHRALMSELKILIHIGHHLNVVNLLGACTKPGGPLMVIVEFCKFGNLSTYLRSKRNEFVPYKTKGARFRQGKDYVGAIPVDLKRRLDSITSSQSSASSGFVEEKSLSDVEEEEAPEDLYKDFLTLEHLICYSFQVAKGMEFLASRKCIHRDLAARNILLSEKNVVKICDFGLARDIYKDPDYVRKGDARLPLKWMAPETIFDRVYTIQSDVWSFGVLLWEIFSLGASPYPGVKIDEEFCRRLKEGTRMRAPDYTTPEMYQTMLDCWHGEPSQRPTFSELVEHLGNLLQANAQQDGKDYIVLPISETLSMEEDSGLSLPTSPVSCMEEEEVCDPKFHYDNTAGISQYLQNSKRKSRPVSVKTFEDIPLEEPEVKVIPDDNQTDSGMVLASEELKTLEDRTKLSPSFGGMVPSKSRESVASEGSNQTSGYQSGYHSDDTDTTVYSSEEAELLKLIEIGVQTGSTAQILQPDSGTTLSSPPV
# Cytochrome P450 2C9, sequence (P11712 whole entry): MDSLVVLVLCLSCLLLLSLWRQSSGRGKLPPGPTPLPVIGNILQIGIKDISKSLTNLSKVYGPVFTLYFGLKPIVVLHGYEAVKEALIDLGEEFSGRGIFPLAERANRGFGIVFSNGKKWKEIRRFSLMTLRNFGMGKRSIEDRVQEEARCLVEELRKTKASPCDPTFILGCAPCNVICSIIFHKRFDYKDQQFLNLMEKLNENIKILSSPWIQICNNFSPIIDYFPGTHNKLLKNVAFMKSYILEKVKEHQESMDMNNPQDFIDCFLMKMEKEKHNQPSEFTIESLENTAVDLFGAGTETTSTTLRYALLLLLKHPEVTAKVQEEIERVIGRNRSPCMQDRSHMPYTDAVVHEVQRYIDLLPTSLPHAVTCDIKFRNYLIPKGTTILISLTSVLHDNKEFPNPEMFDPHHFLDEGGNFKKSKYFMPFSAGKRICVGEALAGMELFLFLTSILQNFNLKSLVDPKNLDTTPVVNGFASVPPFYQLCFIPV
# Cytochrome P450 2D6, sequence (P10635 whole entry): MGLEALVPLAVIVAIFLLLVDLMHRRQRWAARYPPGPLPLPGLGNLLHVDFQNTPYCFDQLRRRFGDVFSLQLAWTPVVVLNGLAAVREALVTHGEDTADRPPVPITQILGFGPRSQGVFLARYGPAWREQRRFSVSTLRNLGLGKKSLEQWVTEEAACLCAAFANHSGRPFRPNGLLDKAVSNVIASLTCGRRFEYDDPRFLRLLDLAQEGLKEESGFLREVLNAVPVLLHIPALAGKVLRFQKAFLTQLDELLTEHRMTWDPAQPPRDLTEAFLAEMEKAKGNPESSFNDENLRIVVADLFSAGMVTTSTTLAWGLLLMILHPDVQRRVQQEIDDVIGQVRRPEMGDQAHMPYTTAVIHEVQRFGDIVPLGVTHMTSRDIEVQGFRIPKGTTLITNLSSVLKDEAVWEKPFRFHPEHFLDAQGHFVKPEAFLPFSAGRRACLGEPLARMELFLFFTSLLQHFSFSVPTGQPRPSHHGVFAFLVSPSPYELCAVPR
# Cytochrome P450 3A4, sequence (P08684 whole entry): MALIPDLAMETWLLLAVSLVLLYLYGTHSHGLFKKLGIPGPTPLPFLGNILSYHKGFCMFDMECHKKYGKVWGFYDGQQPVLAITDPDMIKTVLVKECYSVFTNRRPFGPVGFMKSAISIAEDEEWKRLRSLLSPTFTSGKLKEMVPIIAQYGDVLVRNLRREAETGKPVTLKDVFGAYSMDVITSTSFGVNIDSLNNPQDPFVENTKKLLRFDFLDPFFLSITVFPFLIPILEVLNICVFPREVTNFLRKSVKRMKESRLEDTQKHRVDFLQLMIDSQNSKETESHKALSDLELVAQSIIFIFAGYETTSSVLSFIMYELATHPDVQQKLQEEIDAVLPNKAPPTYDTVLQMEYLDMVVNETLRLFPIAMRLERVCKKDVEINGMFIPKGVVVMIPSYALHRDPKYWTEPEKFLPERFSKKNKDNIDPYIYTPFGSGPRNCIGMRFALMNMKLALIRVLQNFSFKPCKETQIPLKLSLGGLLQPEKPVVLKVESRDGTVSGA
SMILES,IC50 [1],IC50 [2],IC50 [3],logP [4],clearance [8],Vd [9],bioavailability [10],further results
CN(C)C(=O)N1CCN(Cc2ccnc(Nc3ncc(C#N)s3)c2)CC1,40 nM,10 nM,3510 nM,2.74,,,,half-life [5]: 2 h; clearance [6]: 7.4 mL/min/kg; Vd [7]: 0.88 L/kg; fraction unbound (Homo sapiens): 0.041
N#Cc1cnc(Nc2cc(CN3CCN(C(N)=O)CC3)ccn2)s1,,,24700 nM,,,,,half-life [5]: 2.9 h; clearance [6]: 2.6 mL/min/kg; Vd [7]: 0.34 L/kg
N#Cc1cnc(Nc2cc(CN3CCOCC3)ccn2)s1,43 nM,8 nM,,,,,,half-life [5]: 2.5 h; clearance [6]: 12.4 mL/min/kg; Vd [7]: 1 L/kg
CS(=O)(=O)N1CCN(Cc2ccnc(Nc3ncc(-c4ccccc4)s3)c2)CC1,,,130 nM,,,,,
CC(=O)N1CCN(Cc2ccnc(Nc3ncc(-c4ccccc4)s3)c2)CC1,43 nM,8 nM,240 nM,,,,,
CS(=O)(=O)C1CCN(Cc2ccnc(Nc3ncc(C#N)s3)c2)CC1,31 nM,7 nM,,2.06,1.8 mL/min/kg,0.96 L/kg,95%,
CNC(=O)N1CCN(Cc2ccnc(N(c3ncc([14C]#N)s3)C3O[C@H](C(=O)O)[C@@H](O)[C@H](O)[C@H]3O)c2)CC1 (stereo partly specified),,,,,,,,Stability (Rattus norvegicus): 37.6%; Stability (Rhesus monkey): 63.3%
c1ccc(-c2cnc(Nc3cc(CN4CCCC4)ccn3)s2)cc1,15 nM,3 nM,,,,,,half-life [11]: 8 min
CNC(=O)N1CCN(Cc2ccnc(Nc3ncc(C#N)s3)c2)CC1,27 nM,12 nM,9280 nM,2.06,0.51 mL/min/kg,0.72 L/kg,99%,clearance [12]: 13.3 mL/min/kg; Vd [13]: 1.5 L/kg; clearance [14]: 17.2 mL/min/kg; Vd [15]: 1.3 L/kg; bioavailability [16]: 43%; IC50 (Cytochrome P450 2C9): > 50000 nM; IC50 (Cytochrome P450 2D6): > 50000 nM; IC50 (Cytochrome P450 3A4): > 50000 nM; IC50 [17]: 90 nM
c1ccc(-c2cnc(Nc3ccc(CN4CCCC4)cn3)s2)cc1,,,8 nM,,,,,Activity (Canis familiaris [18]): 10%
N#Cc1cnc(Nc2cc(CN3CCN(C(=O)CO)CC3)ccn2)s1,35 nM,9 nM,9870 nM,1.68,0.88 mL/min/kg,0.47 L/kg,61%,half-life [19]: 6.6 h; fraction unbound (Homo sapiens): 0.262
CC(=O)N1CCN(Cc2ccnc(Nc3ncc(C#N)s3)c2)CC1,41 nM,13 nM,,2.05,1.2 mL/min/kg,0.72 L/kg,87%,half-life [19]: 7.2 h; Activity (Canis familiaris [20]): inactive
CNC(=O)N1CCN(Cc2ccnc(Nc3ncc(C#N)s3)c2C)CC1,,,,,,,,Activity (Canis familiaris [21]): inactive; IC50 (Cytochrome P450 2C9): > 100000 nM; IC50 (Cytochrome P450 2D6): > 100000 nM; IC50 (Cytochrome P450 3A4): > 100000 nM
